Measured values from ChEMBL document CHEMBL4477168, “Hydrolyzable Tannins of Tamaricaceous Plants. 7.1 Structures and Cytotoxic Properties of Oligomeric Ellagitannins from Leaves of Tamarix nilotica and Cultured Tissues of Tamarix tetrandra” (J Nat Prod, 2016).

How the values were obtained:
[1] = Cytotoxic activity against human HPLF cells assessed as reduction in cell viability incubated for 48 hrs by MTT assay; assay type: cell-based
Method in brief: (§1)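 Normal oral cells (gingival fibroblasts, pulp cells, periodontal ligament fibroblasts) from a premolar of a child, used at 8−15 population doublings; DMEM + 10% heat-inactivated FBS, 37 °C, 5% CO2. Seeded 5 × 10^3 cells/well, medium replaced after 48 h with compound (DMSO stock 20 mM; 2-fold dilutions from 100 μM, triplicate wells); 48 h more, MTT viability; CC50 from dose−response curve; mean of ≥3 independent experiments.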

HSC-2 = experiment: Cytotoxic activity against human HSC2 cells assessed as reduction in cell viability incubated for 48 hrs by MTT assay; assay type: functional; conditions: HSC-2, 48 h
Method in brief: (§2)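 OSCC lines HSC-2, HSC-3, HSC-4 grown in DMEM + 10% heat-inactivated FBS, 37 °C, humidified 5% CO2. Seeded 5 × 10^3 cells/well; after 48 h medium swapped for compound-containing medium (20 mM DMSO stock; top 100 μM, 2-fold serial dilution, three replicate wells). Further 48 h, viable cells by MTT; CC50 read from dose−response curve; at least three independent experiments averaged.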

HL-60 = experiment: Cytotoxic activity against human HL60 cells assessed as reduction in cell viability incubated for 48 hrs by trypan blue staining based hemocytometry; assay type: functional; conditions: HL-60, 48 h
Method in brief: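 HL-60 cultured in RPMI1640 + 10% heat-inactivated FBS at 37 °C; plated at 3.0 × 10^4 cells/0.1 mL with various compound concentrations (DMSO stock 20 mM). After 48 h, viable cells counted by trypan blue exclusion on a hemocytometer under light microscope; CC50 from dose−response curve, mean of at least three independent experiments.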

[2] = Cytotoxic activity against human HGF cells assessed as reduction in cell viability incubated for 48 hrs by MTT assay; assay type: cell-based; method in brief: as §1
HSC-4 = experiment: Cytotoxic activity against human HSC4 cells assessed as reduction in cell viability incubated for 48 hrs by MTT assay; assay type: functional; conditions: HSC-4, 48 h; method in brief: as §2
[3] = Cytotoxic activity against human HPC cells assessed as reduction in cell viability incubated for 48 hrs by MTT assay; assay type: cell-based; method in brief: as §1
HSC-3 = experiment: Cytotoxic activity against human HSC3 cells assessed as reduction in cell viability incubated for 48 hrs by MTT assay; assay type: functional; conditions: HSC-3, 48 h; method in brief: as §2

Structure (SMILES)	CC50 at 48 h [1]	CC50 (HSC-2)	CC50 (HL-60)	CC50 at 48 h [2]	CC50 (HSC-4)	CC50 at 48 h [3]	CC50 (HSC-3)
O=C(O[C@@H]1O[C@@H]2COC(=O)c3cc(O)c(O)c(O)c3-c3c(cc(O)c(O)c3O)C(=O)O[C@H]2[C@H](OC(=O)c2cc(O)c(O)c(O)c2)[C@H]1OC(=O)c1cc(O)c(O)c(O)c1Oc1cc(C(=O)O[C@@H]2O[C@@H]3COC(=O)c4cc(O)c(O)c(O)c4-c4c(cc(O)c(O)c4O)C(=O)O[C@H]3[C@H](OC(=O)c3cc(O)c(O)c(O)c3)[C@H]2OC(=O)c2cc(O)c(O)c(O)c2Oc2cc3c(c(O)c2O)Oc2cc(cc(O)c2O)C(=O)O[C@@H]2O[C@@H]4COC(=O)c5cc(O)c(O)c(O)c5-c5c(cc(O)c(O)c5O)C(=O)O[C@H]4[C@H](OC(=O)c4cc(O)c(O)c(O)c4)[C@H]2OC3=O)cc(O)c1O)c1cc(O)c(O)c(O)c1	98.6 µM	18.8 µM	16.4 µM	87.7 µM	34.3 µM	85 µM	25.5 µM
O=C(O[C@H]1[C@@H]2OC(=O)c3cc(O)c(O)c(O)c3-c3c(cc(O)c(O)c3O)C(=O)OC[C@H]2OC(O)[C@@H]1O)c1cc(O)c(O)c(O)c1 (some centres undefined)	> 100 µM	5.82 µM	30.5 µM	> 100 µM	34.4 µM	> 100 µM	23.3 µM
O=C(O[C@@H]1O[C@@H]2COC(=O)c3cc(O)c(O)c(O)c3-c3c(cc(O)c(O)c3O)C(=O)O[C@H]2[C@H](OC(=O)c2cc(O)c(O)c(O)c2)[C@H]1OC(=O)c1cc(O)c(O)c(O)c1)c1cc(O)c(O)c(Oc2c(C(=O)O[C@H]3[C@H](OC(=O)c4cc(O)c(O)c(Oc5c(C(=O)O[C@H]6C(O)O[C@@H]7COC(=O)c8cc(O)c(O)c(O)c8-c8c(cc(O)c(O)c8O)C(=O)O[C@H]7[C@@H]6OC(=O)c6cc(O)c(O)c(O)c6)cc(O)c(O)c5O)c4)O[C@@H]4COC(=O)c5cc(O)c(O)c(O)c5-c5c(cc(O)c(O)c5O)C(=O)O[C@H]4[C@@H]3OC(=O)c3cc(O)c(O)c(O)c3)cc(O)c(O)c2O)c1 (some centres undefined)	88.3 µM	23.2 µM	6.48 µM	88 µM	33.9 µM	86 µM	21.2 µM
O=C(O[C@@H]1O[C@@H]2COC(=O)c3cc(O)c(O)c(O)c3-c3c(cc(O)c(O)c3O)C(=O)O[C@H]2[C@H](OC(=O)c2cc(O)c(O)c(O)c2)[C@H]1OC(=O)c1cc(O)c(O)c(O)c1)c1cc(O)c(O)c(Oc2c(C(=O)O[C@@H]3[C@@H](OC(=O)c4cc(O)c(O)c(O)c4)[C@@H]4OC(=O)c5cc(O)c(O)c(O)c5-c5c(cc(O)c(O)c5O)C(=O)OC[C@H]4O[C@H]3O)cc(O)c(O)c2O)c1	> 100 µM	17.7 µM	19.5 µM	92 µM	37.9 µM	86.6 µM	32.6 µM
O=C(O[C@@H]1O[C@@H]2COC(=O)c3cc(O)c(O)c(O)c3-c3c(cc(O)c(O)c3O)C(=O)O[C@H]2[C@H](OC(=O)c2cc(O)c(O)c(O)c2)[C@H]1OC(=O)c1cc(O)c(O)c(O)c1)c1cc(O)c(Oc2c(C(=O)O[C@H]3[C@H](OC(=O)c4cc(O)c(O)c(O)c4)O[C@@H]4COC(=O)c5cc(O)c(O)c(O)c5-c5c(cc(O)c(O)c5O)C(=O)O[C@H]4[C@@H]3OC(=O)c3cc(O)c(O)c(O)c3)cc(O)c(O)c2O)c(O)c1	> 100 µM	16.3 µM	29.7 µM	95.3 µM	27.7 µM	89 µM	29.4 µM
O=C(O[C@@H]1O[C@@H]2COC(=O)c3cc(O)c(O)c(O)c3-c3c(cc(O)c(O)c3O)C(=O)O[C@H]2[C@H](OC(=O)c2cc(O)c(O)c(O)c2)[C@H]1O)c1cc(O)c(O)c(O)c1	> 100 µM	14.1 µM	39.9 µM	> 100 µM	38 µM	> 100 µM	28 µM
O=C(O[C@H]1[C@@H]2OC(=O)c3cc(O)c(O)c(O)c3-c3c(cc(O)c(O)c3O)C(=O)OC[C@H]2OC(O)[C@@H]1OC(=O)c1cc(O)c(O)c(O)c1)c1cc(O)c(O)c(O)c1 (some centres undefined)	> 100 µM	14.6 µM	46.7 µM	> 100 µM	45.7 µM	64 µM	19.5 µM
